# The source made the active and inactive calls. The calls are words filed in the database; no cut-off is given here.
# Legend:
# [1] = Kinetic solubility of compound in PBS at pH 7.4 by UV-VIS absorption spectrophotometry analysis; type: physicochemical; conditions: PBS, read-out: Kinetic_solubility
# How it was run: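 A 10 mM DMSO stock was diluted into PBS pH 7.4 at a target of 200 µM (final PBS:DMSO 98:2), in triplicate. Agitated 500 rpm for 90 min, then filtered. Filtrate diluted to PBS:DMSO 80:20 and its UV absorbance compared against a 200–6.75 µM standard series to give the concentration remaining in solution.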
# [2] = Distribution coefficient, logD of compound at pH 7.4 by shake flask method based LC-MS/MS analysis; type: physicochemical; conditions: octanol/water, read-out: logD
# How it was run: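 Shake-flask method: compound diluted from 10 mM DMSO stock into equal volumes of octanol and PBS, final concentration 100 µM. Shaken 12 h, then centrifuged. Both layers analysed in triplicate by LC-MS/MS (MRM, C8 UPLC). LogD = log10 of the octanol/buffer peak-area ratio.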
# [3] = Microsomal stability in human liver microsomes assessed as half life at 1 uM preincubated for 5 mins followed by NADPH regenerating system addition measured after 30 mins by LC-MS/MS analysis; type: ADME, Microsome; conditions: t1/2, time 35 min
# How it was run: (§1)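 Human or mouse liver microsomes (0.2 mg/mL protein) with compound at 1 µM final, pre-incubated 5 min at 37 °C. Reaction started with NADPH generating solution and agitated at 37 °C, with samples quenched up to 30 min. Centrifuged; supernatant analysed in triplicate by LC-MS.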
# [4] = Microsomal stability in mouse liver microsomes assessed as half life at 1 uM preincubated for 5 mins followed by NADPH regenerating system addition measured after 30 mins by LC-MS/MS analysis; type: ADME, Microsome; conditions: t1/2, time 35 min; how it was run: as §1
# [5] = target: T1, N-formyl peptide receptor 2 (Homo sapiens, UniProt P25090); test: Agonist activity at FPRL1 (unknown origin) expressed in CHO-K1 cells assessed as increase in calcium mobilization incubated for 2.5 hrs by cellular based FLIPR assay; type: functional, cell-based
# T1 sequence (P25090 whole entry): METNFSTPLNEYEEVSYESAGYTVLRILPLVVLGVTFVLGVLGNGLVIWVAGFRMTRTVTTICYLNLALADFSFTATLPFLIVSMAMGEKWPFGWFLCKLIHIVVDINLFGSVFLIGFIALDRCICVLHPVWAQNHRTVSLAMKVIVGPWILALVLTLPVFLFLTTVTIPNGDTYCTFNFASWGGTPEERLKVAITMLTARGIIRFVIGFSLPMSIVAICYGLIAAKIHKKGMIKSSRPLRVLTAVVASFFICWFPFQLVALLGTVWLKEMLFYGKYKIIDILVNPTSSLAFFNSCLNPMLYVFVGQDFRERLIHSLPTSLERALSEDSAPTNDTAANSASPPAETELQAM
# How it was run: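 CHO-K1 cells overexpressing hFPR2, plated at 20,000 cells/well in F-12 with 10% FBS and held overnight at 37 °C. Loaded with FLIPR Calcium 6 dye for 2 h at 37 °C, then 30 min at RT in the dark. Compounds were half-log serially diluted from 10 mM stocks in HBSS/20 mM HEPES. Cytosolic Ca2+ rise read on FLIPR Tetra. WKYMVm served as control.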
# [6] = target: T1, N-formyl peptide receptor 2; test: (§2) Agonist activity at FPRL1 (unknown origin) expressed in CHO-K1 cells assessed as stimulation of beta-arrestin recruitment incubated for 150 mins by beta-galactosidase based PathHunter assay; type: functional, cell-based
# How it was run: (§3)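 PathHunter CHO-K1 FPRL1 cells expressing β-gal enzyme-fragment complementation, 5000 cells/well, held overnight at 37 °C. Stimulated with half-log serial dilutions of compounds (10 mM stocks in PBS) for 150 min at 37 °C. High control was WKYMVm at 100 nM. Detection reagent added for 60 min at RT in the dark, then chemiluminescence read.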
# [7] = target: T2, N-formyl peptide receptor 2 (Homo sapiens) (UniProt P25090); test: Agonist activity at FPRL1 (unknown origin) expressed in CHO-K1 cells assessed as increase in calcium mobilization […] incubated for 2.5 hrs by cellular based FLIPR assay; type: functional, cell-based
# T2 sequence (whole entry): T1 sequence (P25090 whole entry)
# How it was run: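 CHO-K1 cells overexpressing human FPR2 (PathHunter FPRL1 line), plated at 20,000/well in F-12 with 10% FBS and held 1 h RT, then overnight at 37 °C. Calcium 6 dye loaded 2 h at 37 °C, then 30 min RT in the dark. Compounds were half-log serially diluted from 10 mM stocks in HBSS with 20 mM HEPES. Cytosolic Ca2+ rise read on FLIPR Tetra.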
# [8] = target: T2, N-formyl peptide receptor 2 (Homo sapiens); test: Agonist activity at FPRL1 (unknown origin) expressed in CHO-K1 cells assessed as stimulation of beta-arrestin recruitment […] incubated for 150 mins by beta-galactosidase based PathHunter assay; type: functional, cell-based
# How it was run: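 PathHunter CHO-K1 FPRL1 cells carry complementing β-galactosidase fragments. Plated at 5000/well, held 1 h RT, then overnight at 37 °C. Compounds were half-log serially diluted from 10 mM stocks in PBS. Stimulation 150 min at 37 °C; W-peptide (WKYMVm, 100 nM) was the high control. Detection reagent added for 60 min RT in the dark, with chemiluminescence read-out.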
# [9] = test system: Neutrophil; test: Inhibition of cell adhesion in human Neutrophils assessed as reduction on neutrophil at 1 to 100 uM incubated for 30 mins by DAPI staining based immunofluorescence assay; type: functional; conditions: dose 1-100 µM
# How it was run: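 Neutrophils isolated from healthy donor blood (Polymorphprep) and suspended in HBSS/20 mM HEPES/0.25% BSA/Ca2+, pH 7.4, at 0.5 × 10⁶/mL. Pre-incubated with agonists (final 1:5 dilution) 30 min at 37 °C. Then adhered 20 min at 37 °C on plates coated with P-selectin and ICAM-1 (1 µg/mL each), BSA-blocked. PFA-fixed and DAPI-stained; four images per well counted. 3 independent experiments × 3 technical replicates.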
# [10] = target: T3, fMet-Leu-Phe receptor (Homo sapiens, UniProt P21462); test: Agonist activity at human FPR1 expressed in HEK293-A cells assessed as ERK phosphorylation level incubated for 5 mins by ELISA assay; type: functional, cell-based
# T3 sequence (P21462 whole entry): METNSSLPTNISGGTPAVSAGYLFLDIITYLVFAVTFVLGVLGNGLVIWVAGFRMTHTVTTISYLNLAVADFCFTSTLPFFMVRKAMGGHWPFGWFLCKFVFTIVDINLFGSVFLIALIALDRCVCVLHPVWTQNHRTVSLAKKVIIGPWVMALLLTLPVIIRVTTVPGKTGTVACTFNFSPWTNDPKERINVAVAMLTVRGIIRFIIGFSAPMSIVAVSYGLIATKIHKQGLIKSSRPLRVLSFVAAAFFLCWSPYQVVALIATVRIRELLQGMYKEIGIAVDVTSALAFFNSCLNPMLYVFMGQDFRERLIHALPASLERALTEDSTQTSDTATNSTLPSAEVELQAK
# How it was run: (§4)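 HEK293A cells stably transfected with human FPR1 or FPR2, seeded at 2 × 10⁴/well and grown 48 h. Serum-starved 3 h, then stimulated 5 min with compounds in serum-free DMEM, top concentration 30 µM, 1/3 serial dilutions. Lysed in ice-cold buffer; p-ERK1/2 (pT202/Y204) measured by SimpleStep ELISA (OD). Expressed as increment over basal.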
# [11] = target: T1, N-formyl peptide receptor 2; test: Agonist activity at human FPR2 expressed in HEK293-A cells assessed as ERK phosphorylation level incubated for 5 mins by ELISA assay; type: functional, cell-based; how it was run: as §4
# [12] = Cmax in C57BL6 mouse at 10 mg/kg, ip measured upto 24 hrs; type: ADME, organism-based; design: route intraperitoneal, dose 10 mg/kg, time <=24; conditions: in vivo
# How it was run: (§5)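 Male C57BL6 mice, single intraperitoneal dose of 10 mg/kg as a clear solution in DMSO 10%/PEG400 35%/PG 25%/water 30%. 12 mice used: 9 dosed, 3 for blank plasma. Each mouse bled three times. Plasma concentration measured at eight time points over 24 h.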
# [13] = Tmax in C57BL6 mouse at 10 mg/kg, ip; type: ADME, organism-based; conditions: in vivo; how it was run: as §5
# [14] = Half life in C57BL6 mouse at 10 mg/kg, ip; type: ADME, organism-based; conditions: in vivo; how it was run: as §5
# [15] = AUC (0 to t) in C57BL6 mouse at 10 mg/kg, ip; type: ADME, organism-based; design: dose 10 mg/kg; conditions: in vivo
# [16] = AUC (0 to infinity) in C57BL6 mouse at 10 mg/kg, ip; type: ADME, organism-based; design: time infinity, route intraperitoneal, dose 10 mg/kg; conditions: in vivo
# [17] = AUC extrapolated in C57BL6 mouse at 10 mg/kg, ip; type: ADME, organism-based; conditions: in vivo; how it was run: as §5
# [18] = MRT(0 to t) in C57BL6 mouse at 10 mg/kg, ip; type: ADME, organism-based; conditions: in vivo; how it was run: as §5
# [19] = target: T4, fMet-Leu-Phe receptor (Homo sapiens) (UniProt P21462); test: Agonist activity at human FPR1 expressed in HEK293-A cells assessed as maximal ERK phosphorylation level at 30 uM incubated for 5 mins by ELISA assay; type: functional, cell-based
# T4 sequence (whole entry): T3 sequence (P21462 whole entry)
# How it was run: (§6)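 HEK293A cells stably transfected with human FPR1 or FPR2, in DMEM with 10% FCS, seeded 2×10⁴/well and grown 48 h. Serum-starved 3 h, then stimulated 5 min with compounds in serum-free DMEM (1/3 serial dilutions from top concentration). W peptide was the positive control. Lysed in ice-cold buffer. p-ERK1/2 (pT202/Y204) measured by ELISA OD and expressed as increment over basal per receptor.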
# [20] = target: T2, N-formyl peptide receptor 2 (Homo sapiens); test: Agonist activity at human FPR2 expressed in HEK293-A cells assessed as maximal ERK phosphorylation level at 30 uM incubated for 5 mins by ELISA assay; type: functional, cell-based; conditions: filed as agonist; how it was run: as §6
# [21] = target: T2, N-formyl peptide receptor 2 (Homo sapiens); test: as §2; type: functional, cell-based; how it was run: as §3
# [22] = filed as agonist, time 0.067 hrs, in the assay text read “measured for 240 s” for “incubated for 2.5 hrs”
SMILES,solubility kinetic [1] [µM],logD [2],half-life at 1 µM [3] [h],half-life at 1 µM [4] [h],EC50 ([5]; read-out: EC50) [nM],EC50 ([6]; read-out: EC50) [nM],"Emax [7, 22] [%]",Emax ([8]; filed as agonist) [%],also measured
O=C(Nc1ccc(Br)cc1)NC1CCN(CC2CCNCC2)C1=O (configuration not stated),227,0.8,6.35,2.33,270,3290,84,102,
CC(C)(C)OC(=O)N1CCC(CN2CCC(NC(=O)Nc3ccc(Br)cc3)C2=O)CC1 (configuration not stated),53,> 4,0.317,0.317,400,2160,86,92,
Cc1nn(-c2ccccc2)c(C)c1N1CCC(NC(=O)Nc2ccc(Br)cc2)C1=O (configuration not stated),57,4.6,3.15,0.633,280,400,150,95,
O=C(Nc1ccc(Br)cc1)NC1CCN(c2ccccc2)C1=O (configuration not stated),15,> 4,> 6.67,> 6.67,430,300,73,,Activity [9]: Dose-Dependent Effect; EC50 ([10]; read-out: EC50): 1740 nM; EC50 [11]: 7360 nM; Cmax [12]: 3610 ng/mL; Tmax [13]: 0.25 h; half-life [14]: 9.42 h; AUC(0-t) [15]: 28600 ng·h/mL; AUC(0-inf) [16]: 35000 ng·h/mL; %AUCextra [17]: 18.17%; MRT last [18]: 9.2 h; Emax [19]: 15%; Emax [20]: 69%
CC(C)n1cc(N2CCC(NC(=O)Nc3ccc(Br)cc3)C2=O)cn1 (configuration not stated),1,3.7,5.37,2.66,884,,,,Emax [21]: inactive; Emax [8]: inactive
Cc1nn(C)cc1N1CCC(NC(=O)Nc2ccc(Br)cc2)C1=O (configuration not stated),9,2.6,3.05,2.87,142,740,,98,EC50 ([10]; hek293-a): Not Active; EC50 [11]: 4880 nM; Emax [19]: inactive; Emax [20]: 90%
O=C(Nc1ccc(Br)cc1)NC1CCN(CC2CCN(Cc3ccccc3)CC2)C1=O (configuration not stated),192,2.5,3.78,2.02,250,2250,99,93,
O=C(Nc1ccc(Br)cc1)NC1CCN(Cc2ccccc2)C1=O (configuration not stated),75,4.4,2.8,2.12,,,,,EC50 ([5]; cho-k1): Not Active; EC50 ([6]; cho-k1): Not Active; Emax ([7]; time 2.5 hrs): inactive; Emax [8]: inactive

# — ChEMBL document CHEMBL5038608, “Design, synthesis, and biological evaluation of novel pyrrolidinone small-molecule Formyl peptide receptor 2 agonists” (Eur J Med Chem, 2021)
